Reference: ChEMBL document CHEMBL1126237, “Synthesis and receptor binding properties of fluoro- and iodo-substituted high affinity sigma receptor ligands: identification of potential PET and SPECT sigma receptor imaging agents” (J Med Chem, 1992)

How the values were obtained:
[1] = target: T1, Kappa-type opioid receptor (Cavia porcellus, UniProt P41144); experiment: Binding affinity against Opioid receptor kappa 1 from guinea pig brain, using [3H](-)-bremazocine as radioligand; NI=no inhibition
T1 sequence (P41144 whole entry): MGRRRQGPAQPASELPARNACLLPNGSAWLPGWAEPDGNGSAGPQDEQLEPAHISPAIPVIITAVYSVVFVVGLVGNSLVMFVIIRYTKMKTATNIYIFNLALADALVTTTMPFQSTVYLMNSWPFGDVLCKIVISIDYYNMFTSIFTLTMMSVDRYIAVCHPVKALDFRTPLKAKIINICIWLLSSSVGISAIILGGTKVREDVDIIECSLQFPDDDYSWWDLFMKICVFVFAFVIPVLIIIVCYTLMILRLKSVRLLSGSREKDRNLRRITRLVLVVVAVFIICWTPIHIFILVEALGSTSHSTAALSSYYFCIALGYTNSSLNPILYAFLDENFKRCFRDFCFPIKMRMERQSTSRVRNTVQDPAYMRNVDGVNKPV
How it was run: (§1)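 Guinea pig brain crude P2 membranes (500 μg protein) with 2 nM [3H](-)-bremazocine, plus 100 nM DAMGO and 100 nM DSTLE to block μ/δ sites. Incubated in 0.5 mL 10 mM Tris-HCl pH 7.4, 90 min, 25 °C. Nonspecific binding with 10 μM levallorphan. Filtration. Screened at 100–10 000 nM. No inhibition = <30% at 10 000 nM.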

D(2) dopamine receptor [2] = target: T2, D(2) dopamine receptor (Rattus norvegicus, UniProt P61169); experiment: Binding affinity against dopamine receptor D2 from rat brain, using [3H](-)-sulpiride as radioligand.
T2 sequence (P61169 whole entry): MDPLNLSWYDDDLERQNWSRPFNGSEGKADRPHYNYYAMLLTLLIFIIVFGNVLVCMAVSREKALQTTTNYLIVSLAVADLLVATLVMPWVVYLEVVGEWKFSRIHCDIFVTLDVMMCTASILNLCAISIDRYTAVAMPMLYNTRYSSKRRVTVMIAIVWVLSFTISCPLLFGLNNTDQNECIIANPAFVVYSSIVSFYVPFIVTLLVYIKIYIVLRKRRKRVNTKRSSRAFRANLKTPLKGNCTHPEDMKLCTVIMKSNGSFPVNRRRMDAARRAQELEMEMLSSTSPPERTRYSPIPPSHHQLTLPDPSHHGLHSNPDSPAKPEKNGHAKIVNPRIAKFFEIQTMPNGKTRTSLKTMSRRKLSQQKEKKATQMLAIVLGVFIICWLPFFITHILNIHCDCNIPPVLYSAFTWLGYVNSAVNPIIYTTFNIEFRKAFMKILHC
How it was run: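 Rat brain crude P2 membranes (500 μg protein) incubated with 5 nM [3H](-)-sulpiride in 50 mM Tris-HCl pH 7.7 + 120 mM NaCl, 60 min, 25 °C; nonspecific with 1 μM haloperidol; filtration.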

[3] = target: Muscarinic acetylcholine receptor; experiment: Binding affinity against muscarinic cholinergic receptor from rat brain, using [3H]-QNB as radioligand.
How it was run: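 Rat brain P2 membranes (~500 μg protein) with 0.3 nM [3H]QNB in 0.5 mL Krebs-Henseleit/HEPES pH 7.4, 60–90 min, 37 °C. Nonspecific binding with 10 μM QNB. Stopped with ice-cold PBS, then filtration. […] IC50 converted to Ki by Cheng-Prusoff.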

[4] = target: T1, Kappa-type opioid receptor; experiment: Binding affinity against opioid receptor kappa from guinea pig brain, using [3H](-)-bremazocine as radioligand; NI=no inhibition; how it was run: as §1
D(2) dopamine receptor [5] = target: T2, D(2) dopamine receptor; experiment: Binding affinity against Dopamine receptor D2 from rat brain, using [3H](-)-sulpiride as radioligand.
How it was run: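 Rat brain (minus cerebella) crude P2 membranes, 500 μg protein, incubated with 5 nM [3H](-)-sulpiride in 0.5 mL 50 mM Tris-HCl pH 7.7 + 120 mM NaCl, 60 min, 25 °C. Nonspecific binding with 1 μM haloperidol. Filtration, scintillation counting. […] IC50 by curve fitting, Cheng-Prusoff Ki.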

[6] = target: T1, Kappa-type opioid receptor; experiment: Binding affinity against Opioid receptor kappa 1 from guinea pig brain, using [3H](-)-bremazocine as radioligand.; how it was run: as §1
[7] = target: T1, Kappa-type opioid receptor; experiment: Binding affinity against opioid receptor kappa from guinea pig brain, using [3H](-)-bremazocine as radioligand.
How it was run: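 Guinea pig brain P2 membranes (500 μg protein) with 2 nM [3H](-)-bremazocine plus 100 nM DAMGO and 100 nM DSTLE blocking μ/δ, 10 mM Tris-HCl pH 7.4, 90 min, 25 °C; nonspecific with 10 μM levallorphan; filtration.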

SMILES	Ki [1]	Ki (D(2) dopamine receptor [2]) [µM]	Ki [3] [µM]	Ki [4]	Ki (D(2) dopamine receptor [5]) [µM]	Ki [6] [µM]	Ki [7] [µM]
CN(CCc1ccc(Cl)c(Cl)c1)CCN1CCCC1	Not Active						
FCCCN1CCN(CCc2ccc(Cl)c(Cl)c2)CC1		12	682.5	Not Active			
CCCN1CCN(CCc2ccc(Cl)c(Cl)c2)CC1	Not Active				2.9		
FCCCN(CCc1ccc(Cl)c(Cl)c1)CCN1CCCC1			32.03		3.11	10.5	
CN(CCc1cc(Cl)c(Cl)cc1I)CCN1CCCC1			7		1.31	18.5	
CCCCCN1CC[C@@]2(C)c3cc(O)ccc3CC1[C@H]2C (single isomer, unassigned; (+))		2.53	56.85				1.99
